pKi: −log10 of the molar value. Each block holds one compound with its values, some of them ahead of it.
What was measured:
Mus musculus [1] = assay: fCmax associated with acute adverse effect in mouse at 100 to 200 mg/kg, ip; format: ADME, organism-based; settings: in vivo
Summary of the method: (§1)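 Mouse tolerability studies at multiple doses, oral or intraperitoneal. Minimum unbound plasma concentration associated with adverse effects (total Cmax converted to unbound) compared with IC50 for inhibition of MEK1 S298 phosphorylation in cells.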

[2] = biological target: Serine/threonine-protein kinase PAK 1/PAK 2 (Homo sapiens, UniProt Q13177+Q13153); assay: Inhibition of PAK1/2 in human EBC1 cells assessed as phosphorylation of MEK1 at serine 298 after 2 hrs by HTRF assay; format: cell-based
[3] = Ratio of fCmax associated with acute adverse effect in mouse at 100 to 200 mg/kg, ip to IC50 for PAK1/2-mediated phosphorylation of MEK1 at serine 298 in human EBC1 cells
[4] = biological target: Serine/threonine-protein kinase PAK 2 (Homo sapiens, UniProt Q13177); assay: (§2) Inhibition of human recombinant PAK2 assessed as phosphorylation of coumarin labeled FRET peptide substrate at Ser/Thr19 preincubated for 10 mins followed by ATP addition measured after 60 mins by Z'-LYTE assay
Sequence of Serine/threonine-protein kinase PAK 2 (Q13177 whole entry, the tested form may be a part): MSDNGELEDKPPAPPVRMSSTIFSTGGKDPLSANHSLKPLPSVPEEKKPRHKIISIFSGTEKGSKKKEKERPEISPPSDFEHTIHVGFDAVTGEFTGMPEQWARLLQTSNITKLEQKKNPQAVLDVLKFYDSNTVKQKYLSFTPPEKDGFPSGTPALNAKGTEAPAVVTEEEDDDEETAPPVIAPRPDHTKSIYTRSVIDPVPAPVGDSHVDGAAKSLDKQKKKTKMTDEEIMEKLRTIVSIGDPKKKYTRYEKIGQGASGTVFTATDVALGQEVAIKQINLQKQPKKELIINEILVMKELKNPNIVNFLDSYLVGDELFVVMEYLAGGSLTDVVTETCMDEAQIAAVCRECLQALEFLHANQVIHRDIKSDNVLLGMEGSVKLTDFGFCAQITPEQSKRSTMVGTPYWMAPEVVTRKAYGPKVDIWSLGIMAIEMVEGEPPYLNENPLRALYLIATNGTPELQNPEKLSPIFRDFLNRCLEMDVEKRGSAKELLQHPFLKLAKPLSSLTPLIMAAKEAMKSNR

[5] = biological target: Serine/threonine-protein kinase PAK 1 (Homo sapiens, UniProt Q13153); assay: as §2, with “N-terminal 6-His-tagged PAK1 kinase domain (249 to 545 residues) expressed in Escherichia coli BL21(DE3)” for “PAK2”
Sequence of Serine/threonine-protein kinase PAK 1 (Q13153 whole entry, the tested form may be a part): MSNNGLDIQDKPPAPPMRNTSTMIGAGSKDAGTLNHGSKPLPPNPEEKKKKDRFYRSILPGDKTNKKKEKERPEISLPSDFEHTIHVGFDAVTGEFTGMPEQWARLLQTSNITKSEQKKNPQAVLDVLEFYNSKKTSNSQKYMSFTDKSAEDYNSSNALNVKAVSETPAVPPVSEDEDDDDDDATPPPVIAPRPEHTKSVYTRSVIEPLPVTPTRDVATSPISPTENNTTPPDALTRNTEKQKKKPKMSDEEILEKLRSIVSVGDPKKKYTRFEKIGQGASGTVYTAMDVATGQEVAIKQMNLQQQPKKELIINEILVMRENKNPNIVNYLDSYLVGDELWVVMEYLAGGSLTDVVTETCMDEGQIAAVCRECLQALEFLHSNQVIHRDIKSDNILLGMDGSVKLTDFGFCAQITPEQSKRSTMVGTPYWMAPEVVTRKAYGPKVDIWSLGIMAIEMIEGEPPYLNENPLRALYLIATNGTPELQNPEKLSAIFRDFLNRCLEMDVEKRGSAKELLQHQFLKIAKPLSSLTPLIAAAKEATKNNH

[6] = Cmax associated with acute adverse effect in mouse at 100 to 200 mg/kg, ip; format: ADME, organism-based; settings: in vivo
Summary of the method: (§3)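 Mouse tolerability studies tested multiple doses, given orally or intraperitoneally. Plasma drug concentrations were measured, including at a 15 min time point. The minimum concentration associated with adverse clinical signs or death was taken as the adverse Cmax and was converted to an unbound value.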

[7] = Fraction unbound in mouse plasma at 100 to 200 mg/kg, ip; format: ADME, organism-based
[8] = Fraction unbound in mouse plasma at 150 to 300 mg/kg, ip; format: ADME, organism-based
[9] = Cmax associated with acute adverse effect in mouse at 150 to 300 mg/kg, ip; format: ADME, organism-based; settings: in vivo; summary of the method: as §3
Mus musculus [10] = assay: fCmax associated with acute adverse effect in mouse at 150 to 300 mg/kg, ip; format: ADME, organism-based; settings: in vivo; summary of the method: as §1
[11] = Ratio of fCmax associated with acute adverse effect in mouse at 150 to 300 mg/kg, ip to IC50 for PAK1/2-mediated phosphorylation of MEK1 at serine 298 in human EBC1 cells
Summary of the method: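 Mice were dosed at multiple levels, orally or intraperitoneally, and monitored for acute adverse signs. The minimum unbound plasma Cmax associated with adverse effects was converted from total drug concentration and compared with the cellular IC50 for phospho-MEK1 S298 inhibition.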

[12] = biological target: Serine/threonine-protein kinase MARK1 (Homo sapiens) (UniProt Q9P0L2); assay: Inhibition of recombinant human full length GST-tagged MARK1 expressed in Baculovirus at 1 uM relative to control
[13] = biological target: Tyrosine-protein kinase Mer (Homo sapiens) (UniProt Q12866); assay: Inhibition of recombinant human GST-tagged Mer expressed in Baculovirus at 1 uM relative to control
[14] = biological target: Serine/threonine-protein kinase 24 (Homo sapiens) (UniProt Q9Y6E0); assay: Inhibition of recombinant human full length GST-tagged MST3 expressed in Baculovirus at 1 uM relative to control
Sequence of Serine/threonine-protein kinase 24 (Homo sapiens) (Q9Y6E0 whole entry, looked up): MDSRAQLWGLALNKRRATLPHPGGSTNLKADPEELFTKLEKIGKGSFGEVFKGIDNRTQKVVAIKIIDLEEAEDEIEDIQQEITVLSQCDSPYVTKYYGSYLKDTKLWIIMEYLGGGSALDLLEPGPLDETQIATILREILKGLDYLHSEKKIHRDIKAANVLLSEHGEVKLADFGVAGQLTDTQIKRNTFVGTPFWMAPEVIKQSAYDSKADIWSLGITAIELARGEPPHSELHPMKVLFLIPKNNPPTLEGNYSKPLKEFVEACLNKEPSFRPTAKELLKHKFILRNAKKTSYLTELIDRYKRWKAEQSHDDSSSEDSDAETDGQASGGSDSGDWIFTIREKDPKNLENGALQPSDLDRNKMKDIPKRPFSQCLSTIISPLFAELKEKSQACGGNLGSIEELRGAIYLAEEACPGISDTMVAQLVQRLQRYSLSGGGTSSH

[15] = Cmax associated with acute adverse effect in mouse at 50 mg/kg, ip; format: ADME, organism-based; set-up: dose 50 mg/kg, route intraperitoneal; settings: in vivo; summary of the method: as §3
[16] = biological target: Phosphorylase b kinase gamma catalytic chain, skeletal muscle/heart isoform (Homo sapiens) (UniProt Q16816); assay: Inhibition of recombinant human full length GST-tagged PHKgamma 1 expressed in Baculovirus at 1 uM relative to control
Mus musculus [17] = assay: fCmax associated with acute adverse effect in mouse at 50 mg/kg, ip; format: ADME, organism-based; settings: in vivo; summary of the method: as §1
[18] = biological target: 5'-AMP-activated protein kinase catalytic subunit alpha-2 (Homo sapiens) (UniProt P54646); assay: Inhibition of recombinant human PRKAA2 at 1 uM relative to control
Sequence of 5'-AMP-activated protein kinase catalytic subunit alpha-2 (Homo sapiens) (P54646 whole entry, looked up): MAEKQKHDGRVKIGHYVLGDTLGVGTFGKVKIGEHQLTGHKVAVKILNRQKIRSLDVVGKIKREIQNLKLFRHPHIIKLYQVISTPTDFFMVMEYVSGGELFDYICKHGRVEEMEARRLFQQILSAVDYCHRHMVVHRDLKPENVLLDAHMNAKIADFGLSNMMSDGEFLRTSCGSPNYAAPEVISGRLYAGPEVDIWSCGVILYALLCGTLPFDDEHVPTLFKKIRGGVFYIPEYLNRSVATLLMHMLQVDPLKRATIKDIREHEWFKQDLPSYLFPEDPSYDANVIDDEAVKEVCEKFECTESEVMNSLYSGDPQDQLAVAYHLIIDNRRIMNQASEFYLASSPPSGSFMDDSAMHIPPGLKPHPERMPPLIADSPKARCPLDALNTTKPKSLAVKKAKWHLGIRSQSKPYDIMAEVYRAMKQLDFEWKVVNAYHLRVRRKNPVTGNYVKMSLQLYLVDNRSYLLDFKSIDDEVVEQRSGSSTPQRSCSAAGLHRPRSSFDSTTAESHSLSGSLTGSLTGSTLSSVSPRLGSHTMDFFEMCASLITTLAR

[19] = biological target: Ribosomal protein S6 kinase alpha-2 (Homo sapiens) (UniProt Q15349); assay: Inhibition of recombinant human full length His-tagged RSK2 expressed in Baculovirus at 1 uM relative to control
[20] = Cmax in mouse at 50 mg/kg, ip; format: ADME, organism-based; set-up: dose 50 mg/kg, route intraperitoneal; settings: in vivo
[21] = biological target: Tyrosine-protein kinase Lyn (Homo sapiens) (UniProt P07948); assay: Inhibition of recombinant human full length His-tagged LynB expressed in Baculovirus at 1 uM relative to control
[22] = biological target: MAP/microtubule affinity-regulating kinase 3 (Homo sapiens) (UniProt P27448); assay: Inhibition of recombinant human full length GST-tagged MARK3 expressed in Baculovirus at 1 uM relative to control
Sequence of MAP/microtubule affinity-regulating kinase 3 (Homo sapiens) (P27448 whole entry, looked up): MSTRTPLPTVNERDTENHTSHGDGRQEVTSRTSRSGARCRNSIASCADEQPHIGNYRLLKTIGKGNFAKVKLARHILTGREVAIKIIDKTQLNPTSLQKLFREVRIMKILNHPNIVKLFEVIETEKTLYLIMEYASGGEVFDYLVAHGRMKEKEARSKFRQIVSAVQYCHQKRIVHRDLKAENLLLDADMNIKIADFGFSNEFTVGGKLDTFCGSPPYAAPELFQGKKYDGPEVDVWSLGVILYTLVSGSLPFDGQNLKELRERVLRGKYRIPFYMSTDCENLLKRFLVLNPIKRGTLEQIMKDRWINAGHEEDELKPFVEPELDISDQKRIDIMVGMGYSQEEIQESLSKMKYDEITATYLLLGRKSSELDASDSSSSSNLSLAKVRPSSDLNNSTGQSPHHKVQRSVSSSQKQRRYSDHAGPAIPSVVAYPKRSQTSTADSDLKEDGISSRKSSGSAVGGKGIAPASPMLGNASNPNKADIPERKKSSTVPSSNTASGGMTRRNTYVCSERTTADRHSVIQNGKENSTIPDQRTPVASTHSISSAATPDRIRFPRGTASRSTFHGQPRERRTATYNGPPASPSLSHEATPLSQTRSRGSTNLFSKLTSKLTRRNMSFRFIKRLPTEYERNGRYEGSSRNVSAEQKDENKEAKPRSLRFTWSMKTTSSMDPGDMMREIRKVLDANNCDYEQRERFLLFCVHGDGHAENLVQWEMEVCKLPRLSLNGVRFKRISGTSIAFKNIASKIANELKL

[23] = biological target: Adenosine receptor A2a (Homo sapiens) (UniProt P29274); assay: Inhibition of recombinant human adenosine A2A receptor expressed in HEK293 cells at 10 uM relative to control; format: cell-based
[24] = biological target: 5'-AMP-activated protein kinase catalytic subunit alpha-1 (Homo sapiens) (UniProt Q13131); assay: Inhibition of recombinant human PRKAA1 at 1 uM relative to control
[25] = biological target: Serine/threonine-protein kinase 26 (Homo sapiens) (UniProt Q9P289); assay: Inhibition of recombinant human full length GST-tagged MST4 expressed in Baculovirus at 1 uM relative to control
Sequence of Serine/threonine-protein kinase 26 (Homo sapiens) (Q9P289 2-416 limits assumed): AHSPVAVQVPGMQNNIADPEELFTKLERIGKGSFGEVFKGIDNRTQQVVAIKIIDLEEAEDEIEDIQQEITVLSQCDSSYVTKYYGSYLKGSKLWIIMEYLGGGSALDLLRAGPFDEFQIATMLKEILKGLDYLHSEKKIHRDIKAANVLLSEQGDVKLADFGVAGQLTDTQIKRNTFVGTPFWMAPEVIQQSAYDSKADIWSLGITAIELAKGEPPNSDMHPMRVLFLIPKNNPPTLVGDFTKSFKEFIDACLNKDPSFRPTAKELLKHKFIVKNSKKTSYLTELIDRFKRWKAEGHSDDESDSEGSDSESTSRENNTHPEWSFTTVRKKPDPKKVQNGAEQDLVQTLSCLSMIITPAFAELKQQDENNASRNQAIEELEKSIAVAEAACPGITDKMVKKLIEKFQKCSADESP

[26] = biological target: Serine/threonine-protein kinase PAK 5 (Homo sapiens) (UniProt Q9P286); assay: Inhibition of recombinant human full length His-tagged PAK5 expressed in Baculovirus at 1 uM relative to control
Sequence of Serine/threonine-protein kinase PAK 5 (Homo sapiens) (Q9P286 whole entry, looked up): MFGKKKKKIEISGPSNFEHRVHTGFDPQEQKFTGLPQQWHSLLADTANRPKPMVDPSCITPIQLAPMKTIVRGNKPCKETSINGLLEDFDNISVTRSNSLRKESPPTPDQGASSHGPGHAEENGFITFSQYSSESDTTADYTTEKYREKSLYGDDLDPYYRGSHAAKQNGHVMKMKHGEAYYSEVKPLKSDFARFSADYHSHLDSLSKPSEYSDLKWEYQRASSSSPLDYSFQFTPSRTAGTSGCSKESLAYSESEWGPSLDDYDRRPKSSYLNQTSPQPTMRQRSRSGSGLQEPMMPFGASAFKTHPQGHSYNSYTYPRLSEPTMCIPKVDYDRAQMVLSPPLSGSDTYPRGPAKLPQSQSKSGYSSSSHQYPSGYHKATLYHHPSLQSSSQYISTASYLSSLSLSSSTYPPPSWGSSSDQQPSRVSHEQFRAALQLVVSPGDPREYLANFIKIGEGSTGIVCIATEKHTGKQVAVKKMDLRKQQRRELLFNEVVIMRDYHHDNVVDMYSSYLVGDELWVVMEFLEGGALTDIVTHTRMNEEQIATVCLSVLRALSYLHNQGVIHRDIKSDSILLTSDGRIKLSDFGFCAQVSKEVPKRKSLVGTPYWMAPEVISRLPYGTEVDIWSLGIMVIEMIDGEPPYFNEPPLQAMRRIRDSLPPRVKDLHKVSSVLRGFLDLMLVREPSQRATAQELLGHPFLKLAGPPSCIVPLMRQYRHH

[27] = biological target: Tyrosine-protein kinase ABL2 (Homo sapiens) (UniProt P42684); assay: Inhibition of recombinant human full length His-tagged ARG expressed in Baculovirus at 1 uM relative to control
[28] = biological target: Testis-specific serine/threonine-protein kinase 1 (Homo sapiens) (UniProt Q9BXA7); assay: Inhibition of recombinant human full length His-tagged TSSK1 expressed in Baculovirus at 1 uM relative to control
[29] = biological target: Serine/threonine-protein kinase 25 (Homo sapiens) (UniProt O00506); assay: Inhibition of recombinant human full length GST-tagged YSK1 expressed in Baculovirus at 1 uM relative to control
Sequence of Serine/threonine-protein kinase 25 (Homo sapiens) (O00506 whole entry, looked up): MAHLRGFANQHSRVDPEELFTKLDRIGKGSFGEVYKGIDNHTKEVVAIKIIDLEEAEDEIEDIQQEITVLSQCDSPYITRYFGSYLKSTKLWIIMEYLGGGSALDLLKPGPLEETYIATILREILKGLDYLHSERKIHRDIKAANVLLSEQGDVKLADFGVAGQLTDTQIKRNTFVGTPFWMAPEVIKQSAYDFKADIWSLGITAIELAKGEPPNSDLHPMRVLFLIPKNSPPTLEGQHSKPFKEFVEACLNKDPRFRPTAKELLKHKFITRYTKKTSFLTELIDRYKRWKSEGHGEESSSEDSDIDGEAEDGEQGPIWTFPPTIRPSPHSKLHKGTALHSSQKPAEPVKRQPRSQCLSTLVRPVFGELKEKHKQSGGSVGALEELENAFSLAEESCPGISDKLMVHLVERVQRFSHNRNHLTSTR

[30] = biological target: Serine/threonine-protein kinase Chk2 (Homo sapiens) (UniProt O96017); assay: Inhibition of recombinant human full length His-tagged CHK2 expressed in Baculovirus at 1 uM relative to control
Sequence of Serine/threonine-protein kinase Chk2 (Homo sapiens) (O96017 whole entry): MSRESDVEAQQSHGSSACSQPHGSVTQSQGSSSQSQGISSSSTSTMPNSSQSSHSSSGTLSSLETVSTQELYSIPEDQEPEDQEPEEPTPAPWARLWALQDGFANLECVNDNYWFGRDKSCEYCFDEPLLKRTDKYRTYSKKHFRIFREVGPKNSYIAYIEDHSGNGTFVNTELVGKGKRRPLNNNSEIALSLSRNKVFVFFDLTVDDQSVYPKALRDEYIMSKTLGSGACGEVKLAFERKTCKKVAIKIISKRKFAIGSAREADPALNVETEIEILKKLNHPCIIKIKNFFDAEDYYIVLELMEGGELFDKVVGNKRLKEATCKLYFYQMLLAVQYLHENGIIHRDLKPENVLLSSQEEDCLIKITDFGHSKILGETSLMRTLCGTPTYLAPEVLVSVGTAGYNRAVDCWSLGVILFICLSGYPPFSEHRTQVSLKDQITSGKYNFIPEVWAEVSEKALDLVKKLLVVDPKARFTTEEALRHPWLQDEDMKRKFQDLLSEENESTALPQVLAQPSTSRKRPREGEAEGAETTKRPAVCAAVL

[31] = biological target: Tyrosine-protein kinase Yes (Homo sapiens) (UniProt P07947); assay: Inhibition of recombinant human full length GST-tagged YES expressed in Baculovirus at 1 uM relative to control
[32] = biological target: Proto-oncogene tyrosine-protein kinase Src (Homo sapiens) (UniProt P12931); assay: Inhibition of recombinant human full length His-tagged SRC expressed in Baculovirus at 1 uM relative to control
[33] = biological target: Sodium-dependent serotonin transporter (Homo sapiens) (UniProt P31645); assay: Inhibition of recombinant human 5HT transporter expressed in CHO cells at 10 uM relative to control; format: cell-based
[34] = biological target: cAMP-dependent protein kinase catalytic subunit alpha (Homo sapiens) (UniProt P17612); assay: Inhibition of recombinant human full length His-tagged PRKACA expressed in Escherichia coli at 1 uM relative to control
[35] = biological target: High affinity nerve growth factor receptor (Homo sapiens) (UniProt P04629); assay: Inhibition of recombinant human His-tagged TRKA (441 to 796 residues) expressed in Baculovirus at 1 uM relative to control
[36] = biological target: Ribosomal protein S6 kinase alpha-6 (Homo sapiens) (UniProt Q9UK32); assay: Inhibition of recombinant human full length GST-tagged RSK4 expressed in Baculovirus at 1 uM relative to control
[37] = biological target: Serine/threonine-protein kinase 4 (Homo sapiens) (UniProt Q13043); assay: Inhibition of recombinant human full length GST-tagged MST1 expressed in Baculovirus at 1 uM relative to control
[38] = biological target: Serine/threonine-protein kinase Chk1 (Homo sapiens) (UniProt O14757); assay: Inhibition of recombinant human full length His-tagged CHK1 expressed in Baculovirus at 1 uM relative to control
[39] = Ratio of fCmax associated with acute adverse effect in mouse at 50 mg/kg, ip to IC50 for PAK1/2-mediated phosphorylation of MEK1 at serine 298 in human EBC1 cells
Summary of the method: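 Mouse tolerability study run at multiple doses, here by i.p. injection. Plasma drug levels were measured, and total concentration was converted to unbound. The minimum unbound Cmax associated with adverse effects (C_max,adverse,u) was divided by the cellular IC50 for inhibition of PAK1/2-mediated MEK1 S298 phosphorylation.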

[40] = biological target: Serine/threonine-protein kinase PAK 4 (Homo sapiens) (UniProt O96013); settings: 1 uM
[41] = biological target: Adenosine receptor A1 (Homo sapiens) (UniProt P30542); assay: Inhibition of recombinant human adenosine A1 receptor expressed in CHO cells at 10 uM relative to control; format: cell-based
[42] = biological target: Proto-oncogene tyrosine-protein kinase receptor Ret (Homo sapiens) (UniProt P07949); assay: Inhibition of recombinant human full length GST-tagged RET expressed in Baculovirus at 1 uM relative to control
[43] = biological target: Protein kinase C theta type (Homo sapiens) (UniProt Q04759); assay: Inhibition of recombinant human full length His-tagged PKCtheta expressed in Baculovirus at 1 uM relative to control
[44] = biological target: Serine/threonine-protein kinase PAK 6 (Homo sapiens) (UniProt Q9NQU5); settings: 1 uM
[45] = biological target: Ribosomal protein S6 kinase alpha-3 (Homo sapiens) (UniProt P51812); assay: Inhibition of recombinant human full length GST-tagged RSK3 expressed in insect cells at 1 uM relative to control
[46] = biological target: CDK7/Cyclin H/MNAT1 (Homo sapiens) (UniProt P51946+P50613+P51948); assay: Inhibition of recombinant human full length His-tagged CDK7/cyclin H/MNAT1 expressed in Baculovirus at 1 uM relative to control
[47] = biological target: Receptor-type tyrosine-protein kinase FLT3 (Homo sapiens) (UniProt P36888); assay: Inhibition of recombinant human full length His-tagged FLT3 expressed in Baculovirus at 1 uM relative to control
[48] = Fraction unbound in mouse plasma at 50 mg/kg, ip; format: ADME, organism-based
[49] = biological target: Glycogen synthase kinase-3 beta (Homo sapiens) (UniProt P49841); assay: Inhibition of recombinant human full length His-tagged GSK3beta expressed in Baculovirus at 1 uM relative to control
[50] = biological target: Protein kinase C alpha type (Homo sapiens) (UniProt P17252); assay: Inhibition of recombinant human full length PKCalpha expressed in Baculovirus at 1 uM relative to control

IC50 [2]: 6000 nM
pKi [4]: 6.03
pKi [5]: 6.43
fraction unbound [7]: 0.104
Compound: Cc1cncc(-c2ccc(-c3cc4cncnc4n(C[C@H]4CC[C@H](N)CC4)c3=O)c(Cl)c2)n1
fCmax (Mus musculus [1]): 6.1 µM
Ratio [3]: 1
Cmax [6]: 59 µM

fraction unbound [8]: 0.025
IC50 [2]: 15000 nM
pKi [4]: 5.44
pKi [5]: 6.02
Compound: CNc1ncc2cc(-c3ccc(-n4cccc(C)c4=O)cc3C3CC3)c(=O)n(C[C@@H]3CNCCO3)c2n1
Cmax [9]: 63 µM
fCmax (Mus musculus [10]): 1.6 µM
Ratio [11]: 1

inhibition [12]: > 75%
inhibition [13]: > 75%
inhibition [14]: > 75%
inhibition [16]: > 75%
inhibition [18]: > 75%
inhibition [19]: > 75%
Cmax [20]: 10 µM
inhibition [21]: > 75%
inhibition [22]: > 75%
inhibition [23]: > 75%
inhibition [24]: > 75%
inhibition [25]: > 75%
inhibition [26]: > 75%
inhibition [27]: > 75%
inhibition [28]: > 75%
inhibition [29]: > 75%
inhibition [30]: > 75%
inhibition [31]: > 75%
inhibition [32]: > 75%
inhibition [33]: > 75%
inhibition [34]: > 75%
inhibition [35]: > 75%
inhibition [36]: > 75%
inhibition [37]: > 75%
inhibition [38]: > 75%
inhibition [40]: > 75%
inhibition [41]: > 75%
inhibition [42]: > 75%
inhibition [43]: > 75%
inhibition [44]: > 75%
inhibition [45]: > 75%
inhibition [46]: > 75%
inhibition [47]: > 75%
fraction unbound [48]: 0.163
inhibition [49]: > 75%
inhibition [50]: > 75%
Compound: Cc1nc(Nc2n[nH]c3c2CN(C(=O)N[C@H](CN(C)C)c2ccccc2)C3(C)C)c2sccc2n1 [PF-03758309]
Cmax [15]: 10 µM
fCmax (Mus musculus [17]): 1.6 µM
Ratio [39]: 1
